Test results taken from ChEMBL document CHEMBL4138207, “Phenolic Substances from Ocimum Species Enhance Glucose-Stimulated Insulin Secretion and Modulate the Expression of Key Insulin Regulatory Genes in Mice Pancreatic Islets” (J Nat Prod, 2017).
Calls of active or inactive are those of the source. No cut-off for these calls is given here.

Experiments:
[1] = Induction of 16.7 mM glucose-stimulated insulin secretion in NMRI mouse pancreatic islets at 10^-6 M after 60 mins by radioimmunoassay relative to 16.7 mM glucose control; format: functional, Pancreatic islet
Outline: (§1)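 Female NMRI mouse islets, cultured overnight, were preincubated 30 min in KRB with 3.3 mM glucose and 0.1% BSA. Single islets were then incubated 60 min at 37 °C in HEPES-KRB (pH 7.4) with 16.7 mM glucose plus compound at 10−10, 10−8 or 10−6 M, diluted from 10−4 M aqueous stock. Medium insulin was measured by RIA and expressed as fold of the 16.7 mM glucose control; 24 replicates.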

[2] = Induction of 16.7 mM glucose-stimulated insulin secretion in NMRI mouse pancreatic islets at 10^-8 M after 60 mins by radioimmunoassay relative to 16.7 mM glucose control; format: functional, Pancreatic islet; outline: as §1
[3] = Induction of 16.7 mM glucose-stimulated insulin secretion in NMRI mouse pancreatic islets at 10^-10 M after 60 mins by radioimmunoassay relative to 16.7 mM glucose control; format: functional, Pancreatic islet; outline: as §1
[4] = Induction of 3.3 mM glucose-stimulated insulin secretion in NMRI mouse pancreatic islets at 10^-6 M after 60 mins by radioimmunoassay; format: cell-based; details: pancreatic islet, 1 h, 1 µM
Outline: (§2)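 Islets from adult female NMRI mice (22–25 g), collagenase-isolated and cultured overnight in RPMI 1640 (11.1 mM glucose, 10% FCS) at 37 °C. After 30 min preincubation in KRB with 3.3 mM glucose and 0.1% BSA, single islets were incubated 60 min at 37 °C in HEPES-KRB (pH 7.4) at 3.3, 6.6, 11.1 or 16.7 mM glucose ± compound at 10−6 M. Insulin in the medium was measured by RIA, reported in ng/mL; n = 16 per treatment.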

[5] = Induction of 6.6 mM glucose-stimulated insulin secretion in NMRI mouse pancreatic islets at 10^-6 M after 60 mins by radioimmunoassay; format: cell-based; details: pancreatic islet, 1 h, 1 µM; outline: as §2
Pancreatic islet [6] = assay: Induction of 16.7 mM glucose-stimulated insulin secretion in NMRI mouse pancreatic islets at 10^-6 M after 60 mins by radioimmunoassay; format: functional, cell-based; outline: as §2
[7] = Induction of 16.7 mM glucose-stimulated insulin secretion in NMRI mouse pancreatic islets at 10^-8 M pretreated for 72 hrs in presence of 11.1 mM glucose followed by 16.7 mM glucose stimulation after 60 mins by radioimmunoassay relative to 16.7 mM glucose control; format: functional, Pancreatic islet
Outline: (§3)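 Islets from female NMRI mice were cultured 72 h in RPMI with 11.1 mM glucose and 10% FCS, ± compound at 10−8 M final. They were rinsed and preincubated 30 min in KRB with 3.3 mM glucose and 0.1% BSA. Single islets were then stimulated 60 min at 37 °C with 3.3 or 16.7 mM glucose. Insulin was measured by RIA as fold of the 16.7 mM glucose control; 24 replicates.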

[8] = Induction of 3.3 mM glucose-stimulated insulin secretion in NMRI mouse pancreatic islets at 10^-8 M pretreated for 72 hrs in presence of 11.1 mM glucose followed by 3.3 mM glucose stimulation after 60 mins by radioimmunoassay; format: cell-based; details: pancreatic islet, 1 h, 0.01 µM; outline: as §3
Pancreatic islet [9] = assay: Upregulation of INS1 mRNA expression in NMRI mouse pancreatic islets at 10^-8 M after 72 hrs by Taqman-based qRT-PCR analysis; format: functional, cell-based
Outline: (§4)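 Female NMRI mouse islets were exposed 72 h to compound at 10−8 M in RPMI with 11.1 mM glucose. Islets from 2–3 mice (180–200) were pooled for Trizol RNA extraction. Reverse transcription and 14-cycle preamplification preceded TaqMan real-time PCR. Data were normalized to the geometric mean of 18S and Hprt1 by the (1+efficiency)−ΔCT method and expressed as fold versus untreated control. Samples were run in triplicate, each measured in triplicate.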

Pancreatic islet [10] = assay: Upregulation of INS2 mRNA expression in NMRI mouse pancreatic islets at 10^-8 M after 72 hrs by Taqman-based qRT-PCR analysis; format: functional, cell-based; outline: as §4
Pancreatic islet [11] = assay: Upregulation of PDX1 mRNA expression in NMRI mouse pancreatic islets at 10^-8 M after 72 hrs by Taqman-based qRT-PCR analysis; format: functional, cell-based; outline: as §4
Pancreatic islet [12] = assay: Upregulation of INSR mRNA expression in NMRI mouse pancreatic islets at 10^-8 M after 72 hrs by Taqman-based qRT-PCR analysis; format: functional, cell-based; outline: as §4
Pancreatic islet [13] = assay: Upregulation of IRS1 mRNA expression in NMRI mouse pancreatic islets at 10^-8 M after 72 hrs by Taqman-based qRT-PCR analysis; format: functional, cell-based; outline: as §4
Pancreatic islet [14] = assay: Upregulation of GLUT2 mRNA expression in NMRI mouse pancreatic islets at 10^-8 M after 72 hrs by Taqman-based qRT-PCR analysis; format: functional, cell-based; outline: as §4
Pancreatic islet [15] = assay: Upregulation of […] mRNA expression in NMRI mouse pancreatic islets at 10^-8 M after 72 hrs by Taqman-based qRT-PCR analysis; format: functional, cell-based; outline: as §4
Pancreatic islet [16] = assay: Upregulation of GCGR mRNA expression in NMRI mouse pancreatic islets at 10^-8 M after 72 hrs by Taqman-based qRT-PCR analysis; format: functional, cell-based; outline: as §4
Pancreatic islet [17] = assay: (§5) Induction of 11.1 mM glucose-stimulated insulin secretion in NMRI mouse pancreatic islets at 10^-6 M after 60 mins by radioimmunoassay relative to control; format: functional; outline: as §2
[18] = as §5; format: functional, Pancreatic islet; outline: as §2

Row | Compound | fold change (FC) [1] | fold change (FC) [2] | fold change (FC) [3] | Activity [4] | Activity [5] | Activity (Pancreatic islet [6]) | fold change (FC) [7] | Activity [8] | Activity (Pancreatic islet [9]) | Activity (Pancreatic islet [10]) | Activity (Pancreatic islet [11]) | Activity (Pancreatic islet [12]) | Activity (Pancreatic islet [13]) | Activity (Pancreatic islet [14]) | Activity (Pancreatic islet [15]) | Activity (Pancreatic islet [16]) | Activity (Pancreatic islet [17]) | Activity [18] [%]
1 | O=c1cc(-c2ccc(O)cc2)oc2c([C@@H]3O[C@H](CO)[C@@H](O)[C@H](O)[C@H]3O)c(O)c([C@@H]3O[C@H](CO)[C@@H](O)[C@H](O)[C@H]3O)c(O)c12 | 2.3 | 2.3 | 2.5 | Non-Toxic | Non-Toxic | Active | 2.2 | Non-Toxic | inactive | inactive | inactive | Active | inactive | inactive | inactive | inactive | – | –
2 | O=C(O)/C=C/c1ccc(O)c(O)c1 [CAFFEIC ACID] | 2 | 1.7 | – | Non-Toxic | Non-Toxic | Active | 1.5 | Non-Toxic | inactive | inactive | Active | inactive | inactive | Active | Active | inactive | inactive | –
3 | O=C(/C=C/c1ccc(O)c(O)c1)O[C@@H](C(=O)O)[C@@H](O)C(=O)O [CAFTARIC ACID] | 5.5 | 5.1 | 2.8 | Non-Toxic | Non-Toxic | Active | 3.2 | Non-Toxic | Active | Active | inactive | Active | inactive | inactive | inactive | inactive | – | –
4 | O=C(/C=C/c1ccc(O)c(O)c1)O[C@@H](C(=O)O)[C@@H](OC(=O)/C=C/c1ccc(O)c(O)c1)C(=O)O [CICHORIC ACID] | 4.1 | 1.9 | 1.8 | Non-Toxic | Non-Toxic | Active | 3.5 | Non-Toxic | Active | Active | Active | Active | Active | inactive | inactive | inactive | – | –
5 | O=C(/C=C/c1ccc(O)c(O)c1)O[C@H](Cc1ccc(O)c(O)c1)C(=O)O [ROSMARINIC ACID] | 4.9 | 2.8 | 3.3 | Non-Toxic | Non-Toxic | Active | 3.4 | Non-Toxic | Active | Active | Active | Active | Active | Active | inactive | inactive | – | 68
